From PMC6805150 (Bioorganic & medicinal chemistry, 2014)
No end group written: not given here.

Key:
[1] = biological target: T1, GST-RXRα LBD with D22 coactivator peptide (Homo sapiens, UniProt P19793); experiment: TR-FRET RXR LBD-coactivator peptide recruitment assay, D22 peptide; assay type: biochemical; conditions: in combination with a low concentration of CD3254 agonist (Figure S2)
T1 sequence (P19793 227-458 limits assumed): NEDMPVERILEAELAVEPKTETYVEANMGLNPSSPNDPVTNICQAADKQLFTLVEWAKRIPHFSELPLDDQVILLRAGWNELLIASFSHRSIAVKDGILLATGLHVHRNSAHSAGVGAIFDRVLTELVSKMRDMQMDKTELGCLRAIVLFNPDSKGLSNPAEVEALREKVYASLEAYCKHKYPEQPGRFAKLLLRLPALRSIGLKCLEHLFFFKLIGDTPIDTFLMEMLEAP
In short: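 5 nM GST-RXRα LBD incubated at room temperature with 150 nM fluorescein-D22 peptide in 25 mM Hepes pH 7.4, 100 mM NaCl, 0.025% BSA, 5% glycerol, 0.005% Tween-20, 2.5 mM DTT. Ligand or DMSO (≤1%) added; 2 nM Tb-anti-GST antibody for detection. After 4 h, TR-FRET read at 495 and 520 nm. The 520/495 ratio was expressed as Delta F% against controls lacking GST-RXRα.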

RXRα = biological target: T2, RXRα (Homo sapiens, UniProt P19793); experiment: Gal4-RXRα transactivation assay in HEK-293-luciferase reporter cells; assay type: cell-based
T2 sequence (P19793 1-462): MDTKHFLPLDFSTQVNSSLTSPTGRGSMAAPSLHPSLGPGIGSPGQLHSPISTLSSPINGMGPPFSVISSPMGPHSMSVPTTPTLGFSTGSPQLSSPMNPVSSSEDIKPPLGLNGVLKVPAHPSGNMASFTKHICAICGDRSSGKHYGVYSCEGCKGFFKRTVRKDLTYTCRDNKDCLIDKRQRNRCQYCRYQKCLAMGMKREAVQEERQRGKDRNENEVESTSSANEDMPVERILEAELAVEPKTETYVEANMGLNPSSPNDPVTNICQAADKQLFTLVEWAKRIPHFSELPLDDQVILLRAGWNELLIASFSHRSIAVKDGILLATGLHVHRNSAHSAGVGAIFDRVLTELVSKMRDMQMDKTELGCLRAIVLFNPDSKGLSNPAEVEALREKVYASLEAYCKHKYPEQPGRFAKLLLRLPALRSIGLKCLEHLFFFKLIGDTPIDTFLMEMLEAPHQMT

recombinant IKKβ = biological target: T3, recombinant IKKβ (Homo sapiens, UniProt O14920); experiment: LANCE Ultra TR-FRET kinase assay, recombinant IKKβ; assay type: biochemical
T3 sequence (O14920 1-756): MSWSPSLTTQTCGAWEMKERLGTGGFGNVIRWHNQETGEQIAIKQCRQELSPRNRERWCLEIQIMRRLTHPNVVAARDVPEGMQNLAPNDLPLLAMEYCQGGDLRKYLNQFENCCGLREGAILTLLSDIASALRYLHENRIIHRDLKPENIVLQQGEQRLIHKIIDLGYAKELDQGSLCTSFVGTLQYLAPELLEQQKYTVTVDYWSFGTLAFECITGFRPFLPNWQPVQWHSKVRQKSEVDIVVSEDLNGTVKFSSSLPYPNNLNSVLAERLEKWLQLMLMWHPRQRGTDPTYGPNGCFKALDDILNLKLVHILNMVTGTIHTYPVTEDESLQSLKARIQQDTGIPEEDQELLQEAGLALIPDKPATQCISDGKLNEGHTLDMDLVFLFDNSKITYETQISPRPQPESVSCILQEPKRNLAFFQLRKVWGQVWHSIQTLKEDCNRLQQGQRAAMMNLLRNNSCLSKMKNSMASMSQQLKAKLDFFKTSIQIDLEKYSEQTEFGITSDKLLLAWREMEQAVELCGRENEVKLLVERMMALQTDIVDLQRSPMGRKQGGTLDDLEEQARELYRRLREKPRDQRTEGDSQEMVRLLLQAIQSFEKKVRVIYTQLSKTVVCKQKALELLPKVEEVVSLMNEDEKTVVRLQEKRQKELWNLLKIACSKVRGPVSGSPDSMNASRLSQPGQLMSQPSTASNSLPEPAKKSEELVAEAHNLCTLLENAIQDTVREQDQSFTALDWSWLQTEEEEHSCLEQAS
In short: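 Purified recombinant IKKβ (1 nM) in Hepes pH 7.4 buffer with MgCl₂, EGTA, DTT and Tween-20; 50 nM ULight-IκBα peptide substrate; 1.25 μM ATP. Runs 1 h at room temperature, then stopped with 20 mM EDTA plus 2 nM Eu-labelled phospho-specific antibody for TR-FRET. Activity is % of solvent control, 3–4 experiments in triplicate.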

Jurkat T cells = experiment: CellTiter-GLO cell viability/proliferation assay; conditions: 4 μM, 24 h (Table 1)
recombinant IKKα = biological target: T4, recombinant IKKα (Homo sapiens, UniProt O15111); experiment: LANCE Ultra TR-FRET kinase assay, recombinant IKKα; assay type: biochemical; conditions: 20 μM AdAr; ATP near apparent Km; vs solvent control; ± SD, 3–4 experiments
T4 sequence (O15111 1-745): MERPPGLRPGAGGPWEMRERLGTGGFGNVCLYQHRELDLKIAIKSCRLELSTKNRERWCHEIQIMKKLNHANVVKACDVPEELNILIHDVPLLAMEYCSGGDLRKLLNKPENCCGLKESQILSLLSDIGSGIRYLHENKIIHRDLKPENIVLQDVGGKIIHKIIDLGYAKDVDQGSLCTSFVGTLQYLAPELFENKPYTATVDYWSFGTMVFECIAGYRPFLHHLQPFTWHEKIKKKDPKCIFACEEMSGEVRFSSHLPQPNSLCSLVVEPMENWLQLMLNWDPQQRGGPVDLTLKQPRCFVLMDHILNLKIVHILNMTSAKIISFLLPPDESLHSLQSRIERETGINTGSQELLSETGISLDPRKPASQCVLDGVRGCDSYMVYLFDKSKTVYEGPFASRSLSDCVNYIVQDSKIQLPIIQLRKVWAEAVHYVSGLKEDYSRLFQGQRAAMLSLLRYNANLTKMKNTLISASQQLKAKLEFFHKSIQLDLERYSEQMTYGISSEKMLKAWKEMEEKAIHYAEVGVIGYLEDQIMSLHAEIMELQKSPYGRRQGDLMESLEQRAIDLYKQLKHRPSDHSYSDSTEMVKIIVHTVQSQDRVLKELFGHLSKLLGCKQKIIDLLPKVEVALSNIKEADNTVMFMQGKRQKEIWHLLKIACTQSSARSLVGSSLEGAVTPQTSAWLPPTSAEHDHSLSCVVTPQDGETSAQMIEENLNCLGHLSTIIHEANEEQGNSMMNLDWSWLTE
In short: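 Reaction stopped with 20 mM EDTA plus 2 nM Eu-labelled phospho-specific antibody. TR-FRET (ex 340 nm; 615/665 nm) read 2 h later. Counts normalized; inhibition relative to solvent control; triplicates.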

recombinant IKKε = biological target: T5, recombinant IKKε (Homo sapiens, UniProt Q14164); experiment: LANCE Ultra TR-FRET kinase assay, recombinant IKKε; assay type: biochemical; conditions: 20 μM AdAr; ATP near apparent Km; vs solvent control; ± SD, 3–4 experiments
T5 sequence (Q14164 1-716): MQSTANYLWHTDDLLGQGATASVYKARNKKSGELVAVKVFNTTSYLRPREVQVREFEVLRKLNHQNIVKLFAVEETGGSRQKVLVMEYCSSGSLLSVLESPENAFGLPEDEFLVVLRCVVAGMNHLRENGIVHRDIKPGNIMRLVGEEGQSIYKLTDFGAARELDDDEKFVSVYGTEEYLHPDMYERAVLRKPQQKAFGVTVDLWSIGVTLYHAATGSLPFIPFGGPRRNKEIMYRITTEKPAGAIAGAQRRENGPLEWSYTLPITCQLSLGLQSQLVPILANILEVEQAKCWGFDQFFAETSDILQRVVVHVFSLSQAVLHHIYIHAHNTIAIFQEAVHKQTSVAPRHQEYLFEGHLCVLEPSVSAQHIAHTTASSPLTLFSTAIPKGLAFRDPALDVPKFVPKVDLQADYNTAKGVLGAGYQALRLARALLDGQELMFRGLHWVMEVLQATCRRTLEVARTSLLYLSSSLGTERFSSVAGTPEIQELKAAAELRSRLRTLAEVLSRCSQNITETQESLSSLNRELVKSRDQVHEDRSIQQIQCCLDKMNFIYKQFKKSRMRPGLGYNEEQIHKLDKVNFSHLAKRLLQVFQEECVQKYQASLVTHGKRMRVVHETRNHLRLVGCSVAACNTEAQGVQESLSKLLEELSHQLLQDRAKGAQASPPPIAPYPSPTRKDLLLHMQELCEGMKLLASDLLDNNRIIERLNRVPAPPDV
In short: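 Recombinant IKKε enzyme, 2 nM final, in Hepes pH 7.4 kinase buffer (10 mM MgCl₂, 1 mM EGTA, 2 mM DTT, 0.01% Tween-20). Substrate was 50 nM ULight-rpS6, with 5 μM ATP, run 2 h at room temperature. The reaction was quenched with 20 mM EDTA containing 2 nM Eu-anti-phospho antibody. After 2 h, TR-FRET was read at 615 and 665 nm (340 nm excitation). Percent inhibition was taken versus solvent control; triplicate points.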

GST-RXRα LBD = experiment: AlphaScreen or HTRF

For `Cc1cc(O)c(C23CC4CC(CC(C4)C2)C3)cc1-c1ccc2cc(C(=O)O)ccc2c1Cl` [4a], the “inhibition of RXRα LBD/D22 binding stimulated by CD3254” value (from here on “inhibition … by CD3254”) [1] was 25%, the “inhibition in Gal4-RXRα transactivation assay, antagonist mode” value (RXRα; 100 nM CD3254 plus 4 μM AdAr) was 30% and the “potency against IKKβ relative to MX781 3 (times more potent)” value (recombinant IKKβ; ratio of IC50 values) was “about 2.5 times”. For the same molecule, the “inhibition of Jurkat cell viability” value (Jurkat T cells) was > 85%.

For `CCCCCOc1cc2c(cc1-c1cc(/C=C/C(=O)O)ccc1O)C(C)(C)CCC2(C)C` [34, UVI3003, reference compound], the “inhibition … by CD3254” value [1] was “complete inhibition”.

“(E)-3-[2-(3-Acetamidopropoxy)-3-(adamant-1-yl)-4-hydroxybiphenyl-4-yl]acrylic Acid [2c]” was tested, and the “% Inhibition of IKK activity IKKα” value (recombinant IKKα) was 5.0 ± 4.9%, the “% Inhibition of IKK activity IKKε” value (recombinant IKKε) was 14.4 ± 4.1% and the “% Inhibition of IKK activity IKKβ” value (recombinant IKKβ; 20 μM AdAr, ATP near apparent Km, vs solvent control, ± SD, 3–4 experiments) was 0%.

`COCCOCOc1ccc(-c2ncc(-c3ccc(C(=O)O)cc3)s2)cc1C12CC3CC(CC(C3)C1)C2` [8c, 4-[2-(3-Adamantan-1-yl-4-[(2-methoxyethoxy)methoxy]phenyl)thiazol-5-yl]benzoic Acid] was tested, and the “Gal4-RXRα transactivation, % of the maximum activity observed with control rexinoid CD3254” value (RXRα; 4 μM AdAr, CD3254 1 μM) was ~ 20% and the “RXR Profile Agonist (fold induction of RXRα activity)” value (RXRα; AdArs 4 μM, positive control CD3254 1 μM, vs solvent control cells) was 3 fold induction.

With `O=C(O)c1ccc(-c2cnc(-c3ccc(O)c(C45CC6CC(CC(C6)C4)C5)c3)s2)cc1` [8a, 4-[2-(3-Adamantan-1-yl-4-hydroxyphenyl)thiazol-5-yl]benzoic Acid] the “inhibition of Jurkat cell viability” value (Jurkat T cells) was > 85%.

With `Cc1cc(O)c(C23CC4CC(CC(C4)C2)C3)cc1-c1ccc(CC(=O)O)cc1Cl` [6a] the “inhibition … by CD3254” value [1] was 25%.

B1: fluorescein labeled D22 coactivator peptide (peptide)
peptide: fluorescein-LPYEGSLLLKLLRAPVEEV
Work on B1 yielded a % inhibition of the CD3254-stimulated interaction (by 4a) (GST-RXRα LBD) of 25%, a % inhibition of the CD3254-stimulated interaction (by 6a) (GST-RXRα LBD) of 25% and a Delta F% (ligand: 4a) (GST-RXRα LBD) of 29%. For the same molecule, the Delta F% (ligand: 4b) (GST-RXRα LBD) was 159%, the Delta F% (ligand: 5a) (GST-RXRα LBD) was 487% and the Delta F% (ligand: 5b) (GST-RXRα LBD) was 654%. It also gave a Delta F% (ligand: 5c) (GST-RXRα LBD) of 113%, a Delta F% (ligand: 6b) (GST-RXRα LBD) of 214% and a Delta F% (ligand: 7a) (GST-RXRα LBD) of 156%. It also gave a Delta F% (ligand: 7c) (GST-RXRα LBD) of 127%, a Delta F% (ligand: 8a) (GST-RXRα LBD) of 94% and a Delta F% (ligand: 8b) (GST-RXRα LBD) of 113%. For the same molecule, the Delta F% (ligand: 8c) (GST-RXRα LBD) was 133%, the Delta F% (ligand: 9c) (GST-RXRα LBD) was 119% and the Delta F% (ligand: 10a) (GST-RXRα LBD) was 102%. The Delta F% (ligand: 10c) (GST-RXRα LBD) was 170%, the Delta F% (ligand: 9d) (GST-RXRα LBD) was 87% and the Delta F% (ligand: CD3254 33) (GST-RXRα LBD) was 416%. It also gave a Delta F% (no ligand) (GST-RXRα LBD) of 100%.

B2: biotinylated SRC-1-676-700 peptide (peptide)
peptide: CPSSHSSLTERHKILHRLLQEGSPSK
modifications: biotin on the added C-terminal lysine (-K-biotin)
Work on B2 yielded a Delta F% (ligand: 4a) (GST-RXRα LBD) of 53%, a Delta F% (ligand: 4b) (GST-RXRα LBD) of 187% and a Delta F% (ligand: 5a) (GST-RXRα LBD) of 373%. It also gave a Delta F% (ligand: 5b) (GST-RXRα LBD) of 437%, a Delta F% (ligand: 5c) (GST-RXRα LBD) of 152% and a Delta F% (ligand: 6a) (GST-RXRα LBD) of 81%. The Delta F% (ligand: 6b) (GST-RXRα LBD) was 422%, the Delta F% (ligand: 7a) (GST-RXRα LBD) was 162% and the Delta F% (ligand: 8a) (GST-RXRα LBD) was 183%. For the same molecule, the Delta F% (ligand: 8b) (GST-RXRα LBD) was 117%, the Delta F% (ligand: 8c) (GST-RXRα LBD) was 159% and the Delta F% (ligand: 9a) (GST-RXRα LBD) was 116%. For the same molecule, the Delta F% (ligand: 9b) (GST-RXRα LBD) was 106%, the Delta F% (ligand: 9c) (GST-RXRα LBD) was 122% and the Delta F% (ligand: 10a) (GST-RXRα LBD) was 111%. The Delta F% (ligand: 10c) (GST-RXRα LBD) was 172%, the Delta F% (ligand: 7d) (GST-RXRα LBD) was 133% and the Delta F% (ligand: 8d) (GST-RXRα LBD) was 115%. The Delta F% (ligand: 9d) (GST-RXRα LBD) was 106%, the Delta F% (ligand: CD3254 33) (GST-RXRα LBD) was 561% and the Delta F% (no ligand) (GST-RXRα LBD) was 148%.
